According to BindingDB's records for doi:10.1021/np1002065 (The Ohio State University, 2010):

Columns and labels:
Transcription factor p65 = Transcription factor p65 (Human, UniProt Q04206); experiment: Inhibition of NFkappa p65 isolated from nuclear extract of human HeLa cells assessed as blockade of binding to biotinylated consesus sequence by chemiluminescence assay
How it was run: (§1)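 ELISA-format transcription factor assay. HeLa nuclear extract was treated with samples, and activated p50 or p65 bound to a biotinylated consensus sequence was detected by chemiluminescence on a plate reader. IC50 reported in μM.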

[1] = target: T1, Nuclear factor NF-kappa-B p105 subunit (Homo sapiens, UniProt P19838); experiment: Inhibition of NFkappa p50 isolated from nuclear extract of human HeLa cells assessed as blockade of binding to biotinylated consesus sequence by chemiluminescence assay; how it was run: as §1
T1 sequence (P19838 whole entry): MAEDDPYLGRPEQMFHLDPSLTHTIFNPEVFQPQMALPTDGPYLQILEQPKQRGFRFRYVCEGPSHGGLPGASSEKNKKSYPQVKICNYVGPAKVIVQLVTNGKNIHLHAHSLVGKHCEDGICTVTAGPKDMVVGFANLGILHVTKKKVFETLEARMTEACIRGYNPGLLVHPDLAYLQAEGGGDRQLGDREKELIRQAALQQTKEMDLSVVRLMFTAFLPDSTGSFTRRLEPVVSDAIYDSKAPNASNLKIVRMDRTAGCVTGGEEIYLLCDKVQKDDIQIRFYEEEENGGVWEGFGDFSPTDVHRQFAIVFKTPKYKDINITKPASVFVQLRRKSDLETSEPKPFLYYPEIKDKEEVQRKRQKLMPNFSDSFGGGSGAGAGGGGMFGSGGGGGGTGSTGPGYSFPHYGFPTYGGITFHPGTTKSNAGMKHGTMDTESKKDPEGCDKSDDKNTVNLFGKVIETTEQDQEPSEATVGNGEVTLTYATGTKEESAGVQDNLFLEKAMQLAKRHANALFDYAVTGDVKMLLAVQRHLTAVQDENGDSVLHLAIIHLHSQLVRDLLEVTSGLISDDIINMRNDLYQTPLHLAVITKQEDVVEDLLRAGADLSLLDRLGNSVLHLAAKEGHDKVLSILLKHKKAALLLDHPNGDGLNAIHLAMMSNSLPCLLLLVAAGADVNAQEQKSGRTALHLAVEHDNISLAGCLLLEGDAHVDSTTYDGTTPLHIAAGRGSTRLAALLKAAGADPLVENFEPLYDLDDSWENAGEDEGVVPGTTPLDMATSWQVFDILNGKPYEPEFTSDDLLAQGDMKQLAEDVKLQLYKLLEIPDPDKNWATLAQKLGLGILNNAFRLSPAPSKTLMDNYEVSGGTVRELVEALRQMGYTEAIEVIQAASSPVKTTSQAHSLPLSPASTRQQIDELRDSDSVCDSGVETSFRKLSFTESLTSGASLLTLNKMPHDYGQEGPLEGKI

Transcription factor p65, sequence (Q04206 whole entry): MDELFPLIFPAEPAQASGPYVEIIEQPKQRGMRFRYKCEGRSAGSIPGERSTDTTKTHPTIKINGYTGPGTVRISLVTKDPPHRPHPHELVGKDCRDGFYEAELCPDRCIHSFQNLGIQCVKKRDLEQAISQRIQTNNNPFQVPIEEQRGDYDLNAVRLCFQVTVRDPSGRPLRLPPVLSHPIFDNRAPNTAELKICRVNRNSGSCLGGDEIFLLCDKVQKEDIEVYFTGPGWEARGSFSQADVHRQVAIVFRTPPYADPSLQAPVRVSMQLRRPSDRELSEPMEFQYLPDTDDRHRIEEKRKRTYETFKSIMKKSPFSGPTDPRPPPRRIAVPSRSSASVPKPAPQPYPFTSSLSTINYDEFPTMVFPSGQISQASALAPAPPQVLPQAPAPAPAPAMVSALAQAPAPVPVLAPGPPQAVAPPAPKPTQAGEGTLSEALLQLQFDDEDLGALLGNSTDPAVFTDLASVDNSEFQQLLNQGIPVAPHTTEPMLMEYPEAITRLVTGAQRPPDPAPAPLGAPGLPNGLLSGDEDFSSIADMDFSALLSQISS

SMILES: C=C(C)[C@H]1Cc2c(oc3c4c(cc(=O)c-3c2O)OC(C)(C)C=C4)-c2c(O)cc(O)c(O)c21 [artobiloxanthone]
- IC50 (Transcription factor p65): 2.3 µM
- IC50 [1]: 3.7 µM

SMILES: CC1(C)C=Cc2cc3c(cc2O1)Oc1cc(O)ccc1C(=O)C3 [Artoristilbene]
- IC50 (Transcription factor p65): > 10 µM
- IC50 [1]: > 10 µM

SMILES: C=C(C)[C@H]1Cc2c(oc3cc(O)c(CC=C(C)C)c(=O)c-3c2O)C2=C1C(=O)C(=O)C(CC=C(C)C)C2=O (stereo partly specified) [Artonin O]
- IC50 (Transcription factor p65): > 10 µM
- IC50 [1]: > 10 µM
